# An excerpt weighted towards active compounds, which were near 2% of everything screened.
# CRFBP-R2 agonist: CRF-BP/CRF-R2 complex agonism; HEK293 CRF-R2/CRF-BP, calcium dye fluorescence (FLIPR); percent of saturating CRF peptide response; activation, % at 13.2 µM; 0.46% of 350,000 active; AID 588473;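 active = activation of at least 50%, plus an integration ratio under a set limit after plate pattern correction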
# CRFR2-BP antag: antagonists of CRF-binding protein/CRF-R2 receptor complex; HEK293 CRF-R2/CRF-BP, CRF-induced calcium fluorescence; inhibition, % at 11.8 µM; 0.59% of 350,000 active;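 active = inhibition of the ligand-induced calcium signal above about 50% at the single tested concentration, limit read from the data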
# TRPML3 agonist: agonists of human TRPML3 channel; Q8TDD5; HEK293 TRPML3-YFP, Fluo-8 calcium fluorescence; 100% = the carbachol control signal; activation, % at 3 µM; 0.29% of 220,000 active;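 active = activation above its plate's cutoff, the mean activation of the plate's test wells plus 3 SD, cut at about 12% in these data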
#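 system = HEK293 cells stably carrying human TRPML3-YFP | doses = one concentration, 3 µM nominal, 0.3% DMSO | timing = dye loading 1 h 37 °C then 30 min ambient, 125 s read | detection = Fluo-8 calcium dye fluorescence, ex 470-495, em 515-575 nm | benchmarks = high control carbachol 87 µM, low control DMSO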
# GPR7 antag: blocks human GPR7 receptor signaling. inhibition, % at 4.4 µM. 1.1% of 290,000 active. AID 1861. GPR7-expressing cells, fluorescence antagonist assay; in the data active = inhibition above about 16%, passing the limit was not always enough;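 note: cells stimulated with the agonist NPW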
# Target sequence (P48145 whole entry, looked up): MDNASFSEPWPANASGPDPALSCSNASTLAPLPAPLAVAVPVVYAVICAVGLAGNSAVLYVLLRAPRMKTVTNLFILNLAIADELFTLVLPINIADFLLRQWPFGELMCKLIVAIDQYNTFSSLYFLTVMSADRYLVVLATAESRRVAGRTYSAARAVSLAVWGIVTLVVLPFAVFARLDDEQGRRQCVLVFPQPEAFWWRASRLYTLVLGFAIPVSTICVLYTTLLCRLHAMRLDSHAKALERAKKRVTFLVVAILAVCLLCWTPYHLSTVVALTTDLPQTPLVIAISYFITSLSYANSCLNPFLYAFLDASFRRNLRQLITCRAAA
# zfTRPN1 agonist: activates the zebrafish TRPN1 channel. HEK293 zebrafish TRPN1-YFP, Fluo-8 calcium fluorescence; 100% = response to 87 µM carbachol. activation, % at 3 µM. 0.18% of 220,000 active. AID 1424;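 active = activation above its plate's cutoff, the mean activation of test wells on that plate plus 3 SD, cut at about 19% in these data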
#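 Material – zebrafish TRPN1-YFP in HEK293 cells · Doses – 3 µM single point · Schedule – dye 1 h 37 °C plus 30 min RT · Signal – Fluo-8 calcium fluorescence, excitation 470-495 nm, emission 515-575 nm · Read-out – % activation versus carbachol response · Control set – carbachol high, DMSO low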
# A number is an active result; – = inactive; · = no result shown.
SMILES,CRFBP-R2 agonist,CRFR2-BP antag,TRPML3 agonist,GPR7 antag,zfTRPN1 agonist
Cc1ccc(S(=O)(=O)NCc2ccncc2)c(C)c1C,53,–,–,–,–
Cc1ccc(-n2ncc(-c3n[nH]c(=S)o3)c2N)cc1C,–,–,·,·,·
COc1cc(CNc2ccc(O)cc2)cc(Br)c1OCc1ccccc1,–,–,–,–,–
Cc1ccc(CCNC(=O)C2CCN(S(=O)(=O)c3ccc4c(c3)NC(=O)CO4)CC2)cc1,–,–,·,–,·
COc1ccc(N2C(=O)CC(c3ccc([N+](=O)[O-])cc3)C2=O)cc1 (configuration not stated),–,63.4,·,–,·
COc1cc(CNCCO)cc(Br)c1OCc1ccccc1Cl,–,–,–,–,–
CCOc1ccc2c(c1)/C(=N/N1C(=O)c3ccccc3C1=O)C(=O)N2,–,105,–,–,–
CCCS(=O)(=O)c1nc(S(=O)(=O)c2ccc(C)cc2)c(N2CCCC2)s1,89.3,–,–,–,–
CC1(c2ccc([N+](=O)[O-])cc2)NC(=O)N(CC(=O)c2ccc3c(c2)OCO3)C1=O (configuration not stated),60,–,·,·,·
O=[N+]([O-])c1cccc(-c2cnc3ccccc3n2)c1,–,–,–,–,–
O=C(Nc1nc(-c2ccccc2)cs1)c1ccc2c(c1)S(=O)(=O)c1ccccc1C2=O,–,85.8,–,–,–
O=C(c1ccc(Br)cc1)N1CCN(c2ncccn2)CC1,–,94.3,·,·,·
Fc1ccc(OCCCCCn2ccnc2)cc1,–,54.7,·,–,·
Cc1snc(SCc2cccc(Cl)c2)c1C#N,–,–,·,–,·
O=C1C2C3C=CC(C3)C2C(=O)N1c1cccc(N2C(=O)C3C4C=CC(C4)C3C2=O)n1 (configuration not stated),73,–,–,–,–
COc1ccc(OC)c(-c2cc(C(=O)O)c3cc4ccccc4cc3n2)c1,–,50.1,·,·,·
CCOc1ccc(-c2nc(N)ncc2Oc2cccc(OC)c2)c(O)c1,–,53.7,–,–,–
Cc1ccc(C(CC(=O)NCc2ccco2)c2ccc(OC(C)C)cc2)cc1 (configuration not stated),–,51,–,–,–
CCN1CCN(CCCNC(=O)c2ccc(/C=C3/Sc4ccccc4N(Cc4ccccc4F)C3=O)cc2)CC1,–,–,–,–,–
Cc1cc(C)c(S(=O)(=O)N2CCCCC2)c(C)c1N(C)S(=O)(=O)c1ccccc1,–,–,55.4,–,–
CC1CC2(C)Oc3ccccc3CC2C(C)C1CNCCCN(C)C (configuration not stated),–,–,–,43.8,–
CCOc1ccc2noc3c2c1C(=O)c1ccccc1-3,–,–,–,–,–
CCc1cc2cc(C)cc(C)c2nc1SCC(=O)N1CCN(C(=O)c2ccco2)CC1,–,52.1,–,–,–
CCOc1ccc(C(C)=O)cc1COC(=O)c1ccccc1C(=O)N(C)Cc1ccccc1,–,–,·,·,·
CCN1CCc2c(sc(NC(=O)c3ccc(S(=O)(=O)N(CC)c4ccccc4)cc3)c2C(N)=O)C1,201,–,·,–,·
SMILES,CRFBP-R2 agonist,CRFR2-BP antag,TRPML3 agonist,GPR7 antag,zfTRPN1 agonist
O=C(CC1C(=O)NCCN1Cc1ccccc1C(F)(F)F)NC1CCCCC1 (configuration not stated),–,–,·,–,·
CC(=O)N(C(C)=O)c1cccc(N(Cc2ccccc2)Cc2ccccc2)c1,–,53.6,·,·,·
CC1CCCCN1C(=O)c1cc(S(=O)(=O)N2CCOCC2)ccc1Cl (configuration not stated),–,–,·,·,·
COc1ccc(/C=C/c2nc(-c3ccccc3)cc(=O)[nH]2)cc1,–,66.1,–,–,–
COc1cccc(C(=O)N(Cc2nc(-c3ccc(C)cc3)no2)C(C)C)c1,–,–,–,–,–
Cc1ccc(OCCOCCNC(C)C)c(Br)c1,–,–,–,–,–
CCc1cc2cccc(C)c2nc1SCC(=O)N1CCN(C(=O)c2ccco2)CC1,–,–,–,–,–
COC(=O)C(Cc1c[nH]c2ccccc12)NC(=O)C(=O)c1c[nH]c2ccccc12 (configuration not stated),–,–,·,–,·
CCOc1ccc(CCNC(=O)c2cccc(NC3=NC4CS(=O)(=O)CC4S3)c2)cc1OCC (configuration not stated),–,50.3,·,–,·
O=C(NNC1=C(C(=O)C(F)(F)F)CCC1)c1ccc(Cl)cc1,–,–,–,–,–
Cc1c(O)c2c3c(cccc3c1O)C(=O)N(c1ccccc1)C2=O,168.4,–,–,–,–
COc1ccc2c(COC(=O)CNS(=O)(=O)c3ccccc3)cc(=O)oc2c1,–,–,·,·,·
CN(Cc1cccs1)C(=O)CCc1c[nH]c2ccccc12,–,–,–,–,–
CCS(=O)(=O)c1nc(S(=O)(=O)c2ccc(C)cc2)c(N2CCOCC2)s1,–,–,·,–,·
CC(C)CC1C(=O)N(Cc2cn(CC3CCCCC3)nn2)CCS(=O)(=O)N1Cc1ccc(-c2ccncc2)cc1 (configuration not stated),–,–,·,·,·
CCCc1cc(=O)[nH]c2nnc(SCC(=O)N3CC(C)OC(C)C3)n12 (configuration not stated),–,–,·,·,·
CC(C)CCN1C(=O)c2cccc3c(N)ccc(c23)C1=O,165.5,–,·,·,·
COc1ccc2[nH]cc(CCNC(=S)NC3CCCC3)c2c1,–,51,–,–,–

# Compound activity as filed in PubChem BioAssay.
